Tests used:
[1] = Cmax in Sprague-Dawley rat at 20 mg/kg, po measured upto 24 hrs in presence of 10 mg/kg encequidar by LC-MS/MS analysis; type: ADME, organism-based; design: route oral, dose 20 mg/kg, time <=24; conditions: in vivo
[2] = Drug distribution in BALB/c mouse intestine at 20 mg/kg, po measured upto 24 hrs in presence of 10 mg/kg encequidar by LC-MS/MS analysis; type: ADME, organism-based; conditions: in vivo
[3] = Ratio of drug concentration in BALB/c mouse small intestine to plasma at 20 mg/kg, po measured upto 24 hrs in presence of 10 mg/kg encequidar by LC-MS/MS analysis; type: ADME, organism-based
MDA-MB-231 = assay: Antitumor activity against human MDA-MB-231 cells xenografted in athymic nude mouse assessed as reduction in median number of days for tumor to reach two tumor mass doubling at 40 mg/kg, po administered every other day for 4 doses in presence of 16 mg/kg encequidar and monitored for 70 to 82 days (reference value: 13.1 day); type: functional; conditions: time 70-82 day
NCI-H460 = assay: Antitumor activity against human NCI-H460 cells xenografted in athymic nude mouse assessed as median tumor growth delay at 18 mg/kg, iv administered every other day for 4 doses and monitored for 48 days; type: functional; conditions: time 48 day
How it was run: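 Female athymic NCr-nu mice carried subcutaneous NCI-H460 xenografts. […] Tumor weights and body weights were followed for 48 days after implantation. Read-out was median tumor growth delay.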

[4] = Drug distribution in Beagle dog liver; type: ADME, tissue-based, Canis lupus familiaris; conditions: in vivo
[5] = Cmax in Beagle dog at 10 mg/kg, po measured upto 48 hrs by LC-MS/MS analysis; conditions: in vivo

Row | SMILES | Cmax [1] [ng/mL] | Drug uptake [2] | Kp at 24 h [3] | Time (MDA-MB-231) [days] | Time (NCI-H460) [days] | Drug uptake [4] | Cmax [5] [ng/mL]
1 | CC(=O)O[C@H]1C(=O)[C@@]2(C)[C@H]([C@H](OC(=O)c3ccccc3)[C@]3(O)C[C@H](OC(=O)[C@H](O)[C@@H](NC(=O)c4ccccc4)c4ccccc4)C(C)=C1C3(C)C)[C@]1(OC(C)=O)CO[C@@H]1C[C@@H]2O [PACLITAXEL] | 1250 | Active | > 1 | >69 | 8.5 |  | 
2 | COc1cc2c(cc1OC)CN(CCc1ccc(-n3nnc(-c4cc(OC)c(OC)cc4NC(=O)c4cc(=O)c5ccccc5o4)n3)cc1)CC2 |  |  |  |  |  | Active | 26.6

From ChEMBL document CHEMBL4825663 (J Med Chem, 2021)
